Source: ChEMBL document CHEMBL3779851, “Synthesis and biological evaluation of salicylic acid conjugated isoxazoline analogues on immune cell proliferation and angiogenesis” (2016)
Activity calls are given as the source filed them. The rule behind the calls is not given here.

Key:
[1] = system: HEK293; assay: Induction of cell proliferation of HEK293 cells assessed as proliferation rate at 100 uM measured up to 72 hrs by MTT assay; assay type: functional; settings: Homo sapiens, HEK293, 72 h; read-out: Activity
[2] = system: PBL; assay: Immunostimulatory activity in human PBL assessed as increase in cell proliferation […] after 72 hrs by MTT assay relative to control; assay type: functional
In short: (§1)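 Ficoll-isolated human PBLs were plated at 2.5×10^6 cells/mL in RPMI-1640 at 37 °C, 5% CO2. After 3 h they were treated with 0, 10, 20, 50 or 100 µM compound in DMSO, with Con A at 1–20 µg/mL as reference mitogen. MTT was added at 72 h for 4 h, and formazan dissolved in DMSO was read at 570 nm. Proliferative index was taken as fold over untreated control, from three independent experiments.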

[3] = target: Prostaglandin G/H synthase 1 (Homo sapiens) (UniProt P23219); assay: Inhibition of COX1 in human PBL after 72 hrs by colorimetric method; settings: concentration not given here
[4] = system: PBL; assay: Ex-vivo induction of IL-2 production in human PBL at 100 uM after 72 hrs by ELISA relative to control; assay type: functional
In short: (§2)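 Human PBLs were isolated from heparinized venous blood of consenting volunteers aged 18–60 y on Ficoll-hypaque (1.077 g/mL). They were seeded at 5×10^5 cells/well in RPMI-1640, exposed to compound in DMSO, and held 72 h at 37 °C, 5% CO2. Supernatants were taken after centrifugation at 240 × g, and IL-2, IL-12 and IL-23 were measured by ELISA, in triplicate.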

[5] = system: PBL; assay: Ex-vivo induction of IL-12 production in human PBL at 100 uM after 72 hrs by ELISA; assay type: functional, cell-based; in short: as §2
[6] = system: Chorioallantoic membrane; assay: Pro-angiogenic activity in chicken chorioallantoic membrane assessed as dense blood vessel formation by measuring microvascular density at 20 uM after 12 days; assay type: functional; settings: Gallus gallus
[7] = Immunostimulatory activity in Swiss albino mouse splenocytes assessed as increase in proliferation at 100 uM after 72 hrs by MTT assay relative to ConA; assay type: functional, Splenocyte
In short: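 Splenocytes came from Swiss albino mice (23–25 g, 12 weeks). Erythrocytes were lysed in NH4Cl/KHCO3/EDTA buffer, pH 7.4. Cells were plated at 2.5×10^6 cells/mL in RPMI-1640 at 37 °C, 5% CO2, and compound (0–100 µM in DMSO) was added after 3 h. After 72 h, MTT was added for 4 h and formazan dissolved in DMSO was read at 570 nm. Con A (1–20 µg/mL) served as reference, and the index was expressed as fold over untreated control (1.0).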

[8] = system: Cornea; assay: Pro-angiogenic activity in rat cornea assessed as vascularization by measuring microvascular density at 20 ug after overnight incubation; assay type: functional
[9] = system: PBL; assay: Ex-vivo induction of IL-2 production in human PBL at 100 uM after 72 hrs by ELISA (reference value: 328 pg/ml); assay type: functional; in short: as §2
[10] = system: PBL; assay: Immunostimulatory activity in human PBL assessed as increase in cell proliferation after 72 hrs by MTT assay; assay type: functional, cell-based; in short: as §1
[11] = system: PBL; assay: Ex-vivo induction of IL-23 production in human PBL at 100 uM after 72 hrs by ELISA; assay type: functional, cell-based; in short: as §2

Chain of Prostaglandin G/H synthase 1 (Homo sapiens) (P23219 whole entry): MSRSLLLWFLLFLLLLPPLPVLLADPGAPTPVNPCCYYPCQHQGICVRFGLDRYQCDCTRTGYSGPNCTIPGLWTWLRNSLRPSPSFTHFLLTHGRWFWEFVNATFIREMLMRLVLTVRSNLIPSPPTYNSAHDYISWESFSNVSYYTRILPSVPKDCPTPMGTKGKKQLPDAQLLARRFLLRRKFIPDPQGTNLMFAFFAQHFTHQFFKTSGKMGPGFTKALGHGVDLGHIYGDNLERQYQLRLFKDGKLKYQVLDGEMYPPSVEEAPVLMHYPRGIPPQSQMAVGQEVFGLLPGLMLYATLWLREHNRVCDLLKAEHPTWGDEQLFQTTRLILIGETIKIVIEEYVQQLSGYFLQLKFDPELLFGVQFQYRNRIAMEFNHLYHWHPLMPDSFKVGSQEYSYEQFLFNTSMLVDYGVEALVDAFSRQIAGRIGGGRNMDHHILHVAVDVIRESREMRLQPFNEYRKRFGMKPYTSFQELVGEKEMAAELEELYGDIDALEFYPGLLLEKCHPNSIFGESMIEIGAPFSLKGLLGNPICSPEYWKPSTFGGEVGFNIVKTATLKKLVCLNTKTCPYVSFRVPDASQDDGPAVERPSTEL

Structure (SMILES) | growth at 100 µM [1] [%] | Activity [2] | also measured
COc1ccc(C2=NOC(c3ccc(O)cc3)C2C(=O)c2ccc(O)c(C(=O)O)c2)cc1 (configuration not stated) | 8 |  | 
COc1ccc(C2=NOC(c3cccc(Cl)c3)C2C(=O)c2ccc(O)c(C(=O)O)c2)cc1 (configuration not stated) | 73 |  | fold change (FC) [2]: 1.25; inhibition [3]: 39%; fold change (FC) [4]: 4; Activity [5]: inactive; Activity [6]: Active; fold change (FC) [7]: 1.2; Activity [8]: Active; Activity [9]: 1460 pg/mL; Activity [10]: Dose-dependent effect; Activity [11]: inactive
COc1ccc(C2=NOC(c3ccccc3)C2C(=O)c2ccc(O)c(C(=O)O)c2)c(OC)c1 (configuration not stated) | 0 |  | 
O=C(O)c1cc(C(=O)C2C(c3cccc(Cl)c3)=NOC2c2cccc(Cl)c2)ccc1O (configuration not stated) | 42 | Active | 
COc1ccc(C2ON=C(c3ccc(Cl)cc3)C2C(=O)c2ccc(O)c(C(=O)O)c2)cc1 (configuration not stated) | 11 | inactive | 
COc1ccc(C2ON=C(c3cccc(Cl)c3)C2C(=O)c2ccc(O)c(C(=O)O)c2)cc1 (configuration not stated) | 9 | inactive | 
O=C(O)c1cc(C(=O)C2C(c3cccc(Cl)c3)=NOC2c2ccc(O)cc2)ccc1O (configuration not stated) | 0 | inactive | 
O=C(O)c1cc(C(=O)C2C(c3ccc(Cl)cc3)=NOC2c2ccc(Br)cc2)ccc1O (configuration not stated) | 6 | inactive | 
O=C(O)c1cc(C(=O)C2C(c3cccc(Cl)c3)=NOC2c2ccc(Br)cc2)ccc1O (configuration not stated) | 12 | inactive | 
O=C(O)c1cc(C(=O)C2C(c3ccc(Cl)cc3)=NOC2c2ccc(Cl)cc2)ccc1O (configuration not stated) | 9 | inactive | 
